In ChEMBL document CHEMBL1773020, “Discovery of fused bicyclic agonists of the orphan G-protein coupled receptor GPR119 with in vivo activity in rodent models of glucose control” (Bioorg Med Chem Lett, 2011) one finds EC50, Emax and Ratio EC50 data, which are given here for 31 molecules.

SMILES strings stand for the structures.

For test [1], the target named is T1, Glucose-dependent insulinotropic receptor (Homo sapiens, UniProt Q8TDV5).
T1 sequence (Q8TDV5 whole entry): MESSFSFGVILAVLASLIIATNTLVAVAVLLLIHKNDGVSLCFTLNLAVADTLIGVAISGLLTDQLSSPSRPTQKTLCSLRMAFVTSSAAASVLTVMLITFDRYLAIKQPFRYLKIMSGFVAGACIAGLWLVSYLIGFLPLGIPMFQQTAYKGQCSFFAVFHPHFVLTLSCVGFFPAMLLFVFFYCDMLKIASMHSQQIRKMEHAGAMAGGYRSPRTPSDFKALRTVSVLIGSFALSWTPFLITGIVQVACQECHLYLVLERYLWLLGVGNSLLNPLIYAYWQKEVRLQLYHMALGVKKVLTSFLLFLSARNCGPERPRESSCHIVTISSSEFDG
Briefly: Agonist activity at human GPR119 by melanophore assay. Type of test: functional. The method, boiled down: (§1)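 Agonist EC50 measured in melanophores transfected with the human or rat GPR119 receptor sequence. Values are means of multiple determinations (n).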

Test [2] concerns the target T2, Glucose-dependent insulinotropic receptor (Homo sapiens) (UniProt Q8TDV5).
T2 sequence (whole entry): T1 sequence (Q8TDV5 whole entry)
The experiment in a line: Agonist activity at human GPR119 by melanophore assay relative to AR231453. Type of test: functional. In a few lines: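 Melanophores transfected with human GPR119. Apparent Emax is the curve height normalized to the positive control AR231453, which is defined as a full agonist (100% efficacy).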

In test [3] the target is T3, Glucose-dependent insulinotropic receptor (Rattus norvegicus) (UniProt Q7TQN8).
T3 sequence (whole entry): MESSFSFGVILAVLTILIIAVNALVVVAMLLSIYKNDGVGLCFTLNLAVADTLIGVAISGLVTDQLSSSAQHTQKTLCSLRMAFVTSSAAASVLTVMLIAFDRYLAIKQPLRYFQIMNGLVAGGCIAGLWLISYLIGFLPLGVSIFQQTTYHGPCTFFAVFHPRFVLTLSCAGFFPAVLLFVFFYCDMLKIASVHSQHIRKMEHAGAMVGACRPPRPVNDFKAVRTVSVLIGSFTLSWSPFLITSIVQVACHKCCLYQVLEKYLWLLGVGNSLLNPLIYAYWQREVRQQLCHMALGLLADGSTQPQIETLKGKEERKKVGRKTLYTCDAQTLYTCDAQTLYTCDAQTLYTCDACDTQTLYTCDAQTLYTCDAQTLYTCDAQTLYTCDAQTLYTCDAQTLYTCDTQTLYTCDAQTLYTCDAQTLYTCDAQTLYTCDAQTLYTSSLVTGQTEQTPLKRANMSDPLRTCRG
Briefly: Selectivity ratio of EC50 for rat GPR119 to EC50 for human GPR119.

Test [4] concerns the target T4, Glucose-dependent insulinotropic receptor (Rattus norvegicus, UniProt Q7TQN8).
T4 sequence (Q7TQN8 whole entry): T3 sequence (whole entry)
Briefly: Agonist activity at rat GPR119 by melanophore assay. It counts as functional. In a few lines:
as §1

For `CCCCOC(=O)N1CCC(Oc2ncnc3c2cnn3-c2ccc(S(C)(=O)=O)cc2)CC1`, it took 7.5 nM to reach a half-maximal effect in test [1] (EC50). This molecule displayed an Emax in test [2] of 79%.
In the case of `CC(C)(C)OC(=O)N1CCC(Cc2ncnc3c2cnn3-c2ccc(S(C)(=O)=O)cc2)CC1`, the values for the EC50 in test [1] and in test [4] were 7.3 nM and 120 nM, respectively. The molecule also showed an Emax in test [2] of 91%. In test [3], the Ratio EC50 was 16.4.
`CC(C)c1noc(C2CCN(c3ncnc4c3cnn4-c3ccc(S(C)(=O)=O)cc3)CC2)n1` came in with a 50% effective concentration (EC50) in test [1] of 42 nM.
Regarding `CC(C)(C)OC(=O)N1CCC([S+]([O-])c2ncnc3c2cnn3-c2ccc(S(C)(=O)=O)cc2)CC1` (stereo not drawn), the EC50 is 2400 nM in test [1] and over 10000 nM in test [4].
As to `CCOC(=O)N1CCC(Oc2ncnc3c2cnn3-c2ccc(S(C)(=O)=O)cc2)CC1`, the EC50 in test [1] amounted to 3.8 nM; in test [4], 53 nM. The maximum response (Emax) in test [2] was found to be 91%. Also, the Ratio EC50 in test [3] came to 13.9.
`CC(C)(C)OC(=O)N1CCC(Oc2ncnc3c2ncn3-c2ccc(S(C)(=O)=O)cc2)CC1`: a half-maximal response in test [1] (EC50) required 33.4 nM. The molecule further displayed a maximum response (Emax) in test [2] of 95%.
As to `CCN(CC1CCN(C(=O)OC(C)C)CC1)c1ncnc2c1cnn2-c1ccc(S(C)(=O)=O)cc1F`, the concentration for a half-maximal effect (EC50) in test [1] worked out at 3.4 nM; in test [4] it was 264 nM. In test [2], the maximal response (Emax) worked out at 82%. The Ratio EC50 in test [3] amounted to 77.6.
Molecule `CC(C)OC(=O)N1CCC(Oc2ncnc3c2cnn3-c2ccc(S(C)(=O)=O)cc2)CC1` yielded a concentration giving a half-maximal response (EC50) in test [1] of 3.5 nM. For the same molecule, in test [2], the Emax worked out at 83%.
`CC(C)(C)OC(=O)N1CCC(Oc2ncnc3c2cnn3-c2ccc(S(C)(=O)=O)cc2)CC1`: the half-maximal effective concentration (EC50) in test [1] came out at 1.1 nM; in test [4], 9.8 nM. In test [2], the maximum response (Emax) stood at 96%. Further, the Ratio EC50 in test [3] came out at 8.9.
For `CS(=O)(=O)c1ccc(-n2ncc3c(OC4CCN(C(=O)OC5CCCC5)CC4)ncnc32)cc1`, the EC50 amounted to 14.6 nM in test [1] and 21 nM in test [4]. In test [2], this molecule displayed a maximal response (Emax) of 80%. Besides, the Ratio EC50 in test [3] came out at 1.4.
The like results for `CC(C)(C)OC(=O)N1CCC(Sc2ncnc3c2cnn3-c2ccc(S(C)(=O)=O)cc2F)CC1` were, in that order, 0.5 nM, 7.3 nM, 98% and 14.6.
On to `CC(C)(C)OC(=O)N1CCC(Nc2ncnc3c2cnn3-c2ccc(S(C)(=O)=O)cc2)CC1`, for which the EC50 in test [1] was 250 nM; in test [4], over 10000 nM. This molecule also displayed an Emax in test [2] of 101%. Further, the Ratio EC50 in test [3] was over 40.
In turn, `CN(CC1CCN(C(=O)OC(C)(C)C)CC1)c1ncnc2c1cnn2-c1ccc(S(C)(=O)=O)cc1` displayed an EC50 in test [1] of 11.6 nM. In test [2], this molecule gave an Emax of 89%.
For the molecule `CC(C)(C)OC(=O)N1CCC(Oc2ncnc3c(-c4ccc(S(C)(=O)=O)cc4)noc23)CC1`, the EC50 in test [1] was found to be 0.7 nM; in test [4], 17 nM. In addition, the maximum response (Emax) in test [2] was found to be 100%. Further, in test [3], the Ratio EC50 turned out to be 24.3.
Take `CN(C)CCOC(=O)N1CCC(Oc2ncnc3c2cnn3-c2ccc(S(C)(=O)=O)cc2)CC1`: in test [1], the EC50 was over 10000 nM.
For `CS(=O)(=O)c1ccc(-n2ncc3c(OC4CCN(C(=O)OC5CCOC5)CC4)ncnc32)cc1` (stereo not drawn), in test [1], the EC50 came to 435 nM. Further, in test [2], the Emax was 71%.
As to `CC(C)COC(=O)N1CCC(Oc2ncnc3c2cnn3-c2ccc(S(C)(=O)=O)cc2)CC1`, in test [1], the EC50 turned out to be 4.2 nM. The Emax in test [2] came out at 99%.
Taken in the same sequence, the figures for `CCN(CC1CCN(C(=O)OC(C)(C)C)CC1)c1ncnc2c1cnn2-c1ccc(S(C)(=O)=O)cc1` were 6.3 nM and 67%.
`CC(C)c1noc(C2CCN(c3ncnc(Nc4ccc(S(C)(=O)=O)cc4F)c3[N+](=O)[O-])CC2)n1` had an EC50 in test [1] of 0.65 nM. This counts as sub-nanomolar.
Turning to `CC(C)(C)OC(=O)N1CCC(Sc2ncnc3c2cnn3-c2ccc(S(C)(=O)=O)cc2)CC1`, the EC50 in test [1] worked out at 5.6 nM; in test [4] it was 15.5 nM. Moreover, in test [2], the maximum response (Emax) worked out at 104%. The Ratio EC50 in test [3] stood at 3.
Taken in the same sequence, the figures for `CC(C)(C)OC(=O)N1CCC(Cc2ncnc3c2cnn3-c2ccc(S(C)(=O)=O)cc2F)CC1` were 3.4 nM, 88 nM, 72% and 25.9.
As to `CC(C)(C)OC(=O)N1CCC(Oc2ncnc3c2nnn3-c2ccc(S(C)(=O)=O)cc2)CC1`, the EC50 in test [1] was found to be 7.4 nM; in test [4], 42 nM. Moreover, the Emax in test [2] amounted to 103%. For the same molecule, the Ratio EC50 in test [3] came to 5.7.
In the case of `CC(C)(C)OC(=O)N1CCC(S(=O)(=O)c2ncnc3c2cnn3-c2ccc(S(C)(=O)=O)cc2)CC1`, the EC50 in test [1] and in test [4] was over 10000 nM each time.
Regarding `CC(C)(C)OC(=O)N1CCC(CNc2ncnc3c2cnn3-c2ccc(S(C)(=O)=O)cc2)CC1`, the EC50 in test [1] is 265 nM. In test [2], this molecule had an Emax of 87%.
The like results for `Cc1nc(OC2CCN(C(=O)OC(C)(C)C)CC2)c2c(C)nn(-c3ccc(S(C)(=O)=O)cc3)c2n1` were, in that order, 116 nM and 90%.
On to `CC(C)(C)COC(=O)N1CCC(Oc2ncnc3c2cnn3-c2ccc(S(C)(=O)=O)cc2)CC1`, for which the concentration for a half-maximal effect (EC50) was found to be 8.1 nM in test [1] and 65 nM in test [4]. This molecule also registered a maximal effect (Emax) in test [2] of 105%. The Ratio EC50 in test [3] turned out to be 8.
`CC(C)(C)OC(=O)N1CCC(Oc2ncnc3c2[nH]c(=O)n3-c2ccc(S(C)(=O)=O)cc2F)CC1` showed an EC50 in test [1] of 0.6 nM. In test [2], this molecule registered a maximal effect (Emax) of 64%.
As to `CC(C)(C)OC(=O)N1CCC(Oc2ncnc3c2cnn3-c2ccc(S(C)(=O)=O)cc2F)CC1`, the values for the EC50 in test [1] and in test [4] were 0.9 nM and 19.6 nM, respectively. This molecule showed a maximal effect (Emax) in test [2] of 79%. Moreover, the Ratio EC50 in test [3] was 21.8.
On to `CC(C)c1noc(C2CCN(c3ncnc(Nc4ccc(S(C)(=O)=O)cc4)c3[N+](=O)[O-])CC2)n1`, for which a half-maximal response in test [1] (EC50) required 5.1 nM. In other words, the single-digit nanomolar range.
On to `CC(C)OC(=O)N1CCC(Oc2ncnc3c(-c4ccc(S(C)(=O)=O)cc4)noc23)CC1`, for which the EC50 in test [1] worked out at 14 nM; in test [4], 40 nM. In test [2], this molecule came in with an Emax of 65%. For the same molecule, the Ratio EC50 in test [3] is 3.
Taken in the same sequence, the figures for `Cc1nn(-c2ccc(S(C)(=O)=O)cc2)c2ncnc(OC3CCN(C(=O)OC(C)(C)C)CC3)c12` were 15 nM, 42 nM, 103% and 3.
